# ZTA counter: counter-screen for EBNA-1 inhibitors: inhibitors of Epstein-Barr virus ZTA; ZTA-DNA binding, fluorescence polarization; inhibition, % at 11 µM; actives 0.15% (n = 320,000); AID 2234; in the data active = inhibition above about 33%
# Target sequence (P03206 whole entry, looked up): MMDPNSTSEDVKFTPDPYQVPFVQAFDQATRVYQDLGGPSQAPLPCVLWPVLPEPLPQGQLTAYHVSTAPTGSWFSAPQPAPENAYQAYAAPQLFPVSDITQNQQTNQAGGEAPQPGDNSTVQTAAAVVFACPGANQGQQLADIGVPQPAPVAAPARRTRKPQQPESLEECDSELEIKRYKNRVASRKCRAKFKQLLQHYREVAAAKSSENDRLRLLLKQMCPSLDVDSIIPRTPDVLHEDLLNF
# EBNA-1 inh: blocks EBNA-1 binding to DNA; inhibition, % at 14.8 µM; EBNA-1 DNA binding, fluorescence polarization; actives 0.34% (n = 300,000); in the data active = inhibition above about 28%
# NS3 helicase inh: inhibitors of Hepatitis C virus NS3 helicase; NS3 helicase DNA unwinding, Cy5 molecular beacon fluorescence; inhibition, % at 10.9 µM; actives 0.56% (n = 290,000);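 active = inhibition above the mean of all tested compounds plus 3 SD, set per campaign, cut at about 35% in these data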
#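 System: Hepatitis C virus NS3 helicase domain fragment enzyme | Reagent: Annealed dual-labelled DNA beacon duplex, ATP-started | Compound dosing: 10.9 µM single point, 0.8% DMSO | Incubation: 1 h reaction at 25 °C, ATP-initiated | Technique: Cy5 fluorescence | Evaluation: Percent inhibition from t60/t0 fluorescence ratio | Benchmarks: Low DMSO, high thioflavine S at 110 µM | Replication: Singlicate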
# HCV core dimer: HCV core protein dimerization inhibition | actives 0.33% (n = 300,000) | AID 1899 | TR-FRET GST/Flag-core106 dimerization, 1536-well | inhibition, % at 5 µM;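 active = inhibition above the mean of all tested compounds plus 3 SD, set per screening campaign, cut at about 45% in these data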
#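 Assay system: tagged HCV core106 pair (GST and Flag); medium: KF-containing HEPES buffer, pH 7.45, DTT, CHAPS, BSA; also added: Eu donor and XL665 acceptor anti-tag antibodies; dosing: 5 µM single dose; timing: compound-protein-antibody incubation 4 h at 22.5 °C; signal: TR-FRET 671 and 617 nm emission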
# PP1 counter: blocks human PP1-alpha phosphatase, a PP5 counter-screen; purified PP1alpha, OMFP fluorescence; actives 0.9% (n = 320,000); inhibition, % at 6.7 µM; AID 2235;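 active = inhibition above the mean inhibition of all tested compounds plus 3 SD, computed separately for each screening campaign, cut at about 15% in these data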
# PP1 confirm: confirmation of human PP1 phosphatase inhibitors | shares compounds with PP1 counter | purified PP1alpha, OMFP substrate fluorescence | inhibition, % at 6.7 µM | actives 52% (n = 1,900);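 active = mean PP1 inhibition above a set limit taken from the earlier primary screen, cut at about 15% in these data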
# PP5 counter: inhibits human PP5 phosphatase in PP1 counter-screen | AID 2360 | shares compounds with PP1 counter | actives 4% (n = 1,900) | inhibition, % at 6.7 µM | purified PP5c, OMFP fluorescence;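 active = mean PP5 inhibition over triplicate wells above about 9.5% taken from the earlier PP1 screen, limit read from the data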
# A number is an active result; n = inactive; x = not tested or not shown. Most compounds without a hit are left out; they make up all but 1.9% or so of the library.
SMILES,ZTA counter,EBNA-1 inh,NS3 helicase inh,HCV core dimer,PP1 counter,PP1 confirm,PP5 counter
O=C(O)c1cc(-c2ccccc2)n(-c2ccccc2)n1,n,n,n,n,24.2,28.1,n
Cc1ccc(NS(=O)(=O)c2cc([N+](=O)[O-])ccc2NNC(=S)Nc2cccc(Cl)c2)c(C)c1,n,n,n,n,26,29,n
N#C/C(=C/c1cn(-c2ccccc2)nc1-c1cccc(OCc2ccccc2)c1)C(=O)NCCCn1ccnc1,n,n,n,n,21,n,n
Cc1cc(=O)n2nc(N3CCC(C(=O)NCc4ccc(Cl)cc4)CC3)sc2n1,n,n,n,n,n,x,x
Cc1csc(CNC(=O)C2CCC(=O)N(CCCc3ccccc3)C2)n1 (stereo not given),n,n,n,n,n,x,x
COc1ccc(NC(=O)c2ccc(CNc3c(NC4CCCCC4)c(=O)c3=O)cc2)c(OC)c1,n,n,n,n,21,19,n
N#C/C(=C(/O)COC(=O)c1ccc(Cl)c(S(=O)(=O)N2CCOCC2)c1)c1nc2ccccc2[nH]1,n,n,n,n,n,x,x
CCN(c1ccccc1)S(=O)(=O)c1ccc(C(=O)Nc2nnc(C3CC3)o2)cc1,n,n,n,n,30.7,29.4,n
O=C1N=c2ccccc2=C1c1sc(Nc2cccc(O)c2)nc1O,n,n,n,n,n,x,x
COc1ccccc1NC(=O)c1c(Nc2ccccc2F)sc(C(=O)Nc2cccc(Cl)c2)c1N,n,n,n,n,22,n,n
CCOC(=O)C1=C(CSc2nc3ccccc3s2)NC(=O)NC1c1ccc(OC)cc1 (stereo not given),n,n,n,n,n,x,x
O=C(COc1ccccc1Cl)Nc1ccc(N2CCCC2)cc1,n,n,n,n,28,n,n
CCOc1ccc2nc(NC3=NC(c4ccc(OC)cc4)CC(=O)N3)nc(C)c2c1 (stereo not given),n,n,n,n,39,n,n
O=[N+]([O-])c1ccccc1/C=C/C=N/n1c(-c2ccc(Cl)cc2)n[nH]c1=S,n,n,n,83,25,28,n
O=C(COC(=O)c1ccc(S(=O)(=O)N2CCCCC2)cc1)NCc1ccco1,n,n,n,n,n,x,x
COC(=O)C1=C(CSc2nc3c(cc2C#N)CN(C)CC3)OC(N)=C(C#N)C1c1ccc(F)cc1 (stereo not given),n,n,n,n,18,n,n
CCOC(=O)c1cc(-c2ccccc2)sc1NC(=O)CN1C(=O)NC(CC)(c2ccccc2)C1=O (stereo not given),n,n,n,n,18,n,n
Cc1[nH]n2c(=O)cc(-c3ccc([N+](=O)[O-])cc3)nc2c1-c1ccccc1,n,n,n,n,45,35,n
COc1cccc(-c2cc3nc(-c4ccccc4)cc(=O)n3[nH]2)c1,n,n,n,n,21,23,n
CC(C)(C)C1CCC2(CC1)Nc1cccc3cccc(c13)N2,n,n,n,70,31,25,n
CCOc1cccc(-c2nn(-c3ccccc3)cc2/C=C(/C#N)C(=O)NCCCn2ccnc2)c1,n,n,n,n,26,17,n
c1ccc2[nH]c(NCc3ccc4c(c3)OCO4)nc2c1,n,n,n,n,n,x,x
CCN1CCN(c2ccc(NC(=O)COc3ccccc3Cl)cc2)CC1,n,n,n,n,n,x,x
CCCCNc1c(-c2ccc(OC)c(SC3CCCCC3)c2)nc2cnccn12,n,n,x,n,25.7,16.9,n
COc1ccc(NC(=S)Nc2cc(C)[nH]n2)cc1Cl,n,n,n,n,n,x,x
SMILES,ZTA counter,EBNA-1 inh,NS3 helicase inh,HCV core dimer,PP1 counter,PP1 confirm,PP5 counter
COc1ccc(C(=O)NCc2ccco2)cc1S(=O)(=O)NC1CC1,n,x,x,x,n,x,x
CCSc1ccc(-c2nn(-c3ccccc3)cc2/C=C(/C#N)C(=O)NCCCOC)cc1,n,n,n,n,n,x,x
O=C(O)C1C2CCC(O2)C1C(=O)Nc1ccc(O)cc1 (stereo not given),n,n,n,n,27,n,18
Cc1cccc(N2CCN(C(=O)CC(NC(=O)c3ccccc3)c3ccccc3)CC2C)c1 (stereo not given),n,n,n,n,20,n,n
O=C(O)c1nc(-c2ccccc2)n(-c2ccc(Cl)cc2)n1,n,n,n,n,18.1,18.1,n
CC(C)(C)OC(=O)N1CCC(NC(=O)c2nc[nH]c2C(=O)N2CCc3ccccc3C2)CC1,n,x,x,x,n,x,x
O=C(COC(=O)/C=C/c1ccc(F)cc1)Nc1cc(C(F)(F)F)ccc1N1CCOCC1,n,n,n,n,n,x,x
O=C(O)c1cc(-c2ccc(Cl)c(Cl)c2)n(-c2ccc(F)cc2)n1,n,n,n,n,52.7,48.8,n

# Bioassay records deposited in PubChem by The Scripps Research Institute Molecular Screening Center.
